The target in experiment [1] is T1, Phosphodiesterase 4 (Rattus norvegicus, UniProt P14270+P14646+P14644+P54748). As to the kind of experiment: Inhibition of [3H]cAMP (NEN NET-275) binding to Calcium-Independent Phosphodiesterase from rat brain. A digest of the protocol:
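Enzyme from fresh rat brain (Davis method). Test compound or vehicle with enzyme in [3H]cAMP substrate in Tris-HCl/MgCl2 buffer, 37 °C for 8 min, in triplicate. Stopped by boiling 2 min. Carrier 5'-AMP added; boronate affinity gel separated [3H]-5'-AMP from cAMP, and product counted by scintillation. IC50 from dose-response curves of three log concentrations, each in triplicate.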

Experiment [2] concerns the target T1, Phosphodiesterase 4. As to the kind of experiment: Inhibition of [3H]rolipram binding to rat brain membranes. Format: cell membranes, Membrane. An outline of the steps:
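Rat brain homogenized in ice-cold 50 mM Tris/1.2 mM MgCl2, pH 8.0, washed twice by centrifugation and used at 0.5 mg protein/mL. Incubated with [3H]rolipram and test compound at various concentrations for 30 min at 25 °C, in triplicate. Glass-fiber filtration, three ice-cold washes, scintillation counting. IC50 from semilog plots of percent inhibition vs concentration.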

The species entered for the next experiment is Mus musculus. In words: Minimal effective peroral dose in mouse reserpine hypothermia test. It counts as functional. Particulars: po, read-out: MED.

Bounds are passed on as bounds.

As a reminder, the IC50 is the concentration needed to halve the response being measured. As to `COC(=O)c1cccc(Oc2ncccc2C(=O)NCc2ccccc2)c1`, the half-maximal inhibitory concentration (IC50) at Phosphodiesterase 4 [1] turned out to be 1.4 µM; on Phosphodiesterase 4 [2], 6.6 µM. Moreover, in the experiment listed under Mus musculus, the minimal effective dose was found to be 0.001 mg/kg.

Turning to `O=C(NCc1ccccc1)c1cccnc1Oc1cccc(C(F)(F)F)c1`, the results for the IC50 at Phosphodiesterase 4 [1] and at Phosphodiesterase 4 [2] were 6.5 µM and 54 µM, respectively. Further, the minimal effective dose in the experiment filed under Mus musculus is 3.2 mg/kg.

Consider `O=C(NCc1ccccc1)c1cccnc1Oc1ccccc1`, for which the IC50 at Phosphodiesterase 4 [1] came to 1.8 µM; on Phosphodiesterase 4 [2] it was 49 µM. Also, the minimal effective dose in the experiment listed under Mus musculus was 0.32 mg/kg.

Regarding `O=C(NCc1ccccc1)c1cccnc1Oc1ccc(F)cc1`, the IC50 at Phosphodiesterase 4 [1] was found to be 2.9 µM; at Phosphodiesterase 4 [2], 37 µM. Besides, the minimal effective dose in the experiment listed under Mus musculus worked out at 0.01 mg/kg.

As to `N#Cc1cccc(Oc2ncccc2C(=O)NCc2ccccc2)c1`, the half-inhibitory concentration (IC50) on Phosphodiesterase 4 [1] worked out at 9.8 µM; at Phosphodiesterase 4 [2] it was 22 µM. In the experiment listed under Mus musculus, the minimal effective dose is 0.1 mg/kg.

For the compound `CC(C)NC(=O)c1cccnc1Oc1ccc(F)cc1`, the values for the half-maximal inhibitory concentration (IC50) on Phosphodiesterase 4 [1] and on Phosphodiesterase 4 [2] were 3.1 µM and 26 µM, respectively. In addition, the minimal effective dose in the experiment filed under Mus musculus worked out at 0.001 mg/kg.

For `O=C(NCc1ccccc1)c1cccnc1Oc1ccccc1F`, the IC50 was 10 µM at Phosphodiesterase 4 [1] and greater than 100 µM on Phosphodiesterase 4 [2]. The minimal effective dose in the experiment filed under Mus musculus is 0.01 mg/kg.

On to `O=C(NCc1ccc(F)cc1)c1cccnc1Oc1ccc(F)cc1`, for which the concentration for half-maximal inhibition (IC50) at Phosphodiesterase 4 [1] was 4 µM; on Phosphodiesterase 4 [2] it was 51 µM. Moreover, the minimal effective dose in the experiment listed under Mus musculus was found to be 0.01 mg/kg.

Take `COc1ccc(CNC(=O)c2cccnc2Oc2ccc(F)cc2)cc1`: the results for the half-inhibitory concentration (IC50) at Phosphodiesterase 4 [1] and on Phosphodiesterase 4 [2] were 0.73 µM and 26 µM, respectively. In addition, the minimal effective dose in the experiment filed under Mus musculus is 3.2 mg/kg.

For the compound `O=C(NCc1ccccc1)c1cccnc1OC1CC2CCC1C2` (stereo unspecified), the IC50 came out at 0.22 µM on Phosphodiesterase 4 [1] and 27 µM at Phosphodiesterase 4 [2]. For the same compound, the minimal effective dose in the experiment filed under Mus musculus stood at 1 mg/kg.

In the case of `O=C(NCc1ccccc1)c1cccnc1Oc1cccc(F)c1`, the concentration for half-maximal inhibition (IC50) at Phosphodiesterase 4 [1] is 1.8 µM; at Phosphodiesterase 4 [2], 29 µM. Moreover, the minimal effective dose in the experiment listed under Mus musculus was determined as 0.01 mg/kg.

With `O=C(Nc1ccccc1)c1cccnc1Oc1ccc(F)cc1`, the half-maximal inhibitory concentration (IC50) was determined as 2.2 µM on Phosphodiesterase 4 [1] and 43 µM at Phosphodiesterase 4 [2]. Further, the minimal effective dose in the experiment listed under Mus musculus was 0.001 mg/kg.

With `O=C(NCc1ccccc1)c1cccnc1Oc1ccc(Cl)c(Cl)c1`, the half-inhibitory concentration (IC50) was 2.2 µM on Phosphodiesterase 4 [1] and 19 µM at Phosphodiesterase 4 [2]. Further, the minimal effective dose in the experiment listed under Mus musculus is greater than 3.2 mg/kg.

Regarding `COc1ccccc1Oc1ncccc1C(=O)NCc1ccccc1`, the 50% inhibitory concentration (IC50) was greater than 10 µM at Phosphodiesterase 4 [1] and greater than 100 µM at Phosphodiesterase 4 [2]. In addition, the minimal effective dose in the experiment filed under Mus musculus was greater than 3.2 mg/kg.

Take `COc1ccc(Oc2ncccc2C(=O)NCc2ccccc2)cc1`: the IC50 came to 3.1 µM at Phosphodiesterase 4 [1] and 100 µM at Phosphodiesterase 4 [2]. Also, in the experiment listed under Mus musculus, the minimal effective dose worked out at 0.01 mg/kg.

In the case of `Cc1ccc(CNC(=O)c2cccnc2Oc2ccc(F)cc2)cc1`, the IC50 on Phosphodiesterase 4 [1] came out at 0.54 µM; at Phosphodiesterase 4 [2], 25 µM. The minimal effective dose in the experiment listed under Mus musculus was 0.001 mg/kg.

As for `COc1cccc(Oc2ncccc2C(=O)NCc2ccccc2)c1`, the IC50 came out at 2.5 µM at Phosphodiesterase 4 [1] and 23 µM on Phosphodiesterase 4 [2]. Also, the minimal effective dose in the experiment listed under Mus musculus was 0.01 mg/kg.
